# In BindingDB's records for doi:10.1021/np2003066 (The University of Montana, 2011):
# Target: Interleukin-1 beta (Homo sapiens, UniProt P01584)
# Experiment: Induction of IL-1 beta production in LPS-induced human THP-1 cells by ELISA
# In short: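 THP-1 cells were differentiated with PMA (1 μg/mL) for 24 h, scraped, pelleted and resuspended at 1.0 × 10^6 cells/mL. They were exposed together to test inhibitor, LPS [20 ng/mL] and TiO2 nanowires (100 μg/ml) for 24 h at 37 °C in a CO2 incubator. IL-1β released was measured by DuoSet ELISA, and IC50 was derived from the post-exposure IL-1β levels.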
# Interleukin-1 beta, sequence (P01584 117-269 limits assumed): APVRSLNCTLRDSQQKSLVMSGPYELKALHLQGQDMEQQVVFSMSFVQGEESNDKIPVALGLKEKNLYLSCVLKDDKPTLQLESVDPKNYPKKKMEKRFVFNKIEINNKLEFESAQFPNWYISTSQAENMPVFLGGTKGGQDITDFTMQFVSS
row,SMILES,IC50
1,CC(=O)N[C@@H](Cc1ccc(O)cc1)C(=O)N[C@H](C(=O)N[C@@H](C)C(=O)N[C@H](C=O)CC(=O)O)C(C)C,2 µM
2,C=C1[C@@]2(C)C[C@H]3[C@]4(C)CCC(=O)C(C)(C)[C@H]4CC[C@]3(C)[C@]1(C(=O)OC)C(=O)[C@@](C)(O)C2=O,15.5 µM
3,C=C1[C@@]2(C)C[C@H]3[C@]4(C)CC[C@@H](O)C(C)(C)[C@H]4CC[C@]3(C)[C@]1(C(=O)OC)C(=O)[C@@](C)(O)C2=O,2.7 µM
4,C=C1[C@@]2(C)C[C@@H]3[C@](C)(CC=C4C(C)(C)OC(=O)CC[C@]43C)[C@]1(C(=O)OC)C(=O)[C@@](C)(O)C2=O,3.7 µM
5,C=C1[C@@]2(C)C[C@H]3[C@]4(C)CCC(=O)OC(C)(C)[C@@H]4CC[C@]3(C)[C@]1(C(=O)OC)C(=O)[C@@](C)(O)C2=O,34.3 µM
6,C=C(C)C1=CC[C@@]2(C)[C@@H](C[C@]3(C)C(=C)[C@@]2(C(=O)OC)C(=O)[C@@](C)(O)C3=O)[C@]1(C)CCC(=O)O,37.8 µM
7,C=C1[C@@]2(C)C[C@H]3C(C)=C4CC(=O)OC(C)(C)C4=CC[C@]3(C)[C@]1(C(=O)OC)C(=O)[C@@](C)(O)C2=O [BERKELEYDIONE],4.4 µM
